Calls of active or inactive are those of the source.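 Rule for the calls: active = a dose-dependent boost of the low-dose acetylcholine calcium response, with potency and top response fitted; inactive = the rest.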
These compounds were tested against Muscarinic acetylcholine receptor M4 (Homo sapiens) (UniProt P08173) (assay: potentiation of ACh response at M4 – CHO hM4/Gqi5 cells, calcium mobilization, SAR follow-up (AID 588743)). Settings: PAM with EC20 ACh.
Outline: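 System: CHO cells with human M4 plus Gqi5. Also added: acetylcholine at EC20, then at EC80 86 s later. Timing: 144 s compound preincubation, 37 °C. Signal: calcium mobilization fluorescence, cells loaded with 2.3 µM Fluo-4 AM. Read-out basis: EC50 by four-parameter logistic fit, signal as percent ACh maximum.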

Sequence of Muscarinic acetylcholine receptor M4 (Homo sapiens) (P08173 whole entry, looked up): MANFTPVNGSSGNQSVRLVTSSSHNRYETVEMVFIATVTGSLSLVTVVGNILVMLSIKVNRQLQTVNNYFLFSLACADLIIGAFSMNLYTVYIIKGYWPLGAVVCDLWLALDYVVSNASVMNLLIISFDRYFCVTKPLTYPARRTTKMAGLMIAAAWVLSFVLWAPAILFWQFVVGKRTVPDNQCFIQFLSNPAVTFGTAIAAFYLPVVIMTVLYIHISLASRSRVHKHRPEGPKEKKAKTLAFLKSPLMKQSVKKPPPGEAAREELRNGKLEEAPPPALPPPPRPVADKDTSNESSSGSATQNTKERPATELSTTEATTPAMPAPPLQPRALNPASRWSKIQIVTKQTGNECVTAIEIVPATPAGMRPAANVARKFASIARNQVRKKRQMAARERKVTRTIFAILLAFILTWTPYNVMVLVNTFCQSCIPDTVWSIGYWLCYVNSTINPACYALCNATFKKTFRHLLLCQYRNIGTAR

Structure (SMILES) | EC50 [nM]
Cc1nc2sc(C(=O)NCCC3CCCN3C)c(N)c2c(C)c1Cl (configuration not stated) | 596
COCCCNC(=O)c1sc2nc(C)c(Cl)c(C)c2c1N | 425
Cc1nc2sc(C(=O)NCc3ccc(C(F)(F)F)cc3)c(N)c2c(C)c1Cl | 1140
Cc1nc2sc(C(=O)NCCc3ccccn3)c(N)c2c(C)c1Cl | 686
Cc1nc2sc(C(=O)NC(C)(C)C)c(N)c2c(C)c1Cl | 372
Cc1nc2sc(C(=O)NC(C)c3ccncc3)c(N)c2c(C)c1Cl (configuration not stated) | 600
Cc1nc2sc(C(=O)NCc3ccccn3)c(N)c2c(C)c1Cl | 293
Cc1nc2sc(C(=O)NCC3CCCCC3)c(N)c2c(C)c1Cl | 1090
Cc1nc2sc(C(=O)NC(C)c3cccnc3)c(N)c2c(C)c1Cl (configuration not stated) | 601
Cc1nc2sc(C(=O)NCc3ncccn3)c(N)c2c(C)c1Cl | 1070
Cc1nc2sc(C(=O)NCc3cccnc3)c(N)c2c(C)c1Cl | 328
Cc1nc2sc(C(=O)NCc3cnccn3)c(N)c2c(C)c1Cl | 250
Cc1nc2sc(C(=O)NC3COC3)c(N)c2c(C)c1Cl | 906
Cc1nc2sc(C(=O)NC(C)c3ccccn3)c(N)c2c(C)c1Cl (configuration not stated) | 1410

Other lines, results leading:

EC50 [nM] | Structure (SMILES)
222 | Cc1nc2sc(C(=O)NCc3ccnnc3)c(N)c2c(C)c1Cl
220 | Cc1nc2sc(C(=O)NC3CCOCC3)c(N)c2c(C)c1Cl
211 | Cc1nc2sc(C(=O)NCCc3ccncc3)c(N)c2c(C)c1Cl
188 | Cc1nc2sc(C(=O)NC3CCCCC3)c(N)c2c(C)c1Cl
183 | Cc1nc2sc(C(=O)NC(C)C)c(N)c2c(C)c1Cl
174 | Cc1nc2sc(C(=O)NCc3nccs3)c(N)c2c(C)c1Cl
173 | Cc1nc2sc(C(=O)NCc3ccncn3)c(N)c2c(C)c1Cl
170 | Cc1nc2sc(C(=O)NCc3ccc4c(c3)OCO4)c(N)c2c(C)c1Cl
154 | Cc1nc2sc(C(=O)NCc3ccccc3Cl)c(N)c2c(C)c1Cl
133 | Cc1nc2sc(C(=O)NCc3ccccc3)c(N)c2c(C)c1Cl
132 | Cc1ccc(CNC(=O)c2sc3nc(C)c(Cl)c(C)c3c2N)cc1
120 | Cc1nc2sc(C(=O)NCc3cccc(F)c3F)c(N)c2c(C)c1Cl
89.1 | COc1ccc(CNC(=O)c2sc3nc(C)c(Cl)c(C)c3c2N)cc1
57 | Cc1cc(CNC(=O)c2sc3nc(C)c(Cl)c(C)c3c2N)ccn1
37.2 | Cc1nc2sc(C(=O)NCc3ccncc3)c(N)c2c(C)c1Cl
28.7 | Cc1nc2sc(C(=O)NC3CCOC3)c(N)c2c(C)c1Cl (configuration not stated)
20.8 | Cc1nc2sc(C(=O)NC3CC3)c(N)c2c(C)c1Cl

Same assay, conditions: PAM with EC20 ACh, at 30 µM (top of the series)

percent ACh max response | Structure (SMILES)
inactive | Cc1nc2sc(C(=O)Nc3ccccc3N(C)C)c(N)c2c(C)c1Cl
inactive | Cc1nc2sc(C(=O)NCCc3cccnc3)c(N)c2c(C)c1Cl
45.2 | COc1ccc(NC(=O)c2sc3nc(C)c(Cl)c(C)c3c2N)cc1
inactive | CCOc1ccc(NC(=O)c2sc3nc(C)c(Cl)c(C)c3c2N)cc1

Same assay, conditions: PAM with EC20 ACh, at 36.9 µM (top of the series)

percent ACh max response | Structure (SMILES)
31.6 | Cc1nc2sc(C(=O)NCc3ccc(F)c(F)c3)c(N)c2c(C)c1Cl
32.3 | Cc1nc2sc(C(=O)NCc3ccc(Cl)cc3)c(N)c2c(C)c1Cl

Source: PubChem BioAssay AID588743 (Vanderbilt Specialized Chemistry Center, 2011)
